Laboratory results reported in ChEMBL document CHEMBL3997766, “Synthesis and pre-clinical studies of new amino-acid ester thiazolide prodrugs” (Eur J Med Chem, 2017).

Key:
Plasma [1] = experiment: Drug metabolism in Sprague-Dawley rat assessed as tizoxanide-glucuronide formation in plasma at 30 mg/kg, po administered as single dose measured after 5 mins; format: ADME, organism-based; settings: in vivo
Method in brief: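 Plasma tizoxanide and tizoxanide glucuronide were measured and PK parameters derived. AUCs were dose-corrected to 30 mg/kg for bioavailability.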

Rattus norvegicus [2] = experiment: Cmax in Sprague-Dawley rat assessed as Tizoxanide level in plasma at 6 mg/kg, iv administered as single dose; format: ADME, organism-based; design: dose 6 mg/kg, route intravenous; settings: in vivo
Method in brief: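 Rats in groups of three received one compound as a single oral dose (30 mg/kg) or a single intravenous injection (6 mg/kg), with four compounds studied separately. Serial blood samples were drawn at 5, 10, 15 and 30 min and at 1, 2, 4, 8, 23 and 24 h post-dose. Plasma parent drug and metabolites were quantified and PK parameters were derived.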

Rattus norvegicus [3] = experiment: Elimination half life in Sprague-Dawley rat assessed as Tizoxanide level in plasma at 6.3 mg/kg, iv administered as single dose; format: ADME, organism-based; settings: in vivo
Rattus norvegicus [4] = experiment: Oral bioavailability in Sprague-Dawley rat assessed as Tizoxanide-glucuronide level at 28 mg/kg; format: ADME, organism-based; settings: in vivo
Method in brief: (§1)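 Rats in groups of three got a single oral dose (30 mg/kg) or a single intravenous injection (6 mg/kg). Serial blood samples were taken at 5, 10, 15 and 30 min and at 1, 2, 4, 8, 23 and 24 h post-dose for plasma drug and glucuronide levels. Bioavailability came from oral versus intravenous AUC after dose correction to 30 mg/kg.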

Rattus norvegicus [5] = experiment: Elimination half life in Sprague-Dawley rat assessed as Tizoxanide level at 6.3 mg/kg, iv administered as single dose; format: ADME, organism-based; settings: in vivo
Rattus norvegicus [6] = experiment: Neurotoxicity in Sprague-Dawley rat assessed as decreased abdominal tone at 1000 mg/kg administered via oral gavage as single dose after 4 to 24 hrs; format: toxicity, organism-based; settings: in vivo
Method in brief: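 Three groups of 10 rats (5M/5F) received a single dose by oral gavage of 100, 300 or 1000 mg/kg, and an untreated group served as control. Clinical signs of CNS effects were recorded at 4 and 24 h after treatment.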

Rattus norvegicus [7] = experiment: Toxicity in Sprague-Dawley rat assessed as effect on respiratory rate by measuring breaths per minute at 100 to 1000 mg/kg administered as single dose via oral gavage; format: organism-based; settings: in vivo
Method in brief: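 Respiratory safety study: conscious rats, 3 groups of 6 (3M/3F), given single oral-gavage doses of 100, 300 or 1000 mg/kg, with an untreated control group. Respiratory rate (breaths per minute), tidal volume and minute volume were recorded, and mortality was noted.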

Rattus norvegicus [8] = experiment: Toxicity in Sprague-Dawley rat assessed as body weight gain at 75 mg/kg administered as oral gavage qd for 28 consecutive days measured during last 2 weeks of dosing relative to control; format: organism-based; settings: in vivo, 336 h
Method in brief: (§2)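 Sub-acute study in Sprague-Dawley rats dosed orally with a suspension at 10, 30 and 75 mg/kg once daily for 28 consecutive days. Four groups of up to 30 rats each (15M/15F).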

Canis familiaris [9] = experiment: Toxicity in Beagle dog at 5 to 75 mg/kg, po administered as gelatin capsule qd for 28 consecutive days; format: organism-based, Canis lupus familiaris; settings: in vivo
Plasma [10] = experiment: Prodrug activation in Sprague-Dawley rat assessed as tizoxanide formation in plasma at 6.3 mg/kg, iv administered as single dose measured after 5 mins; format: organism-based; settings: in vivo; method in brief: as §1
Rattus norvegicus [11] = experiment: Tmax in Sprague-Dawley rat assessed as Tizoxanide in plasma at 6.3 mg/kg, iv administered as single dose; format: ADME, organism-based; settings: in vivo; method in brief: as §1
Rattus norvegicus [12] = experiment: Toxicity in Sprague-Dawley rat assessed as effect on respiratory rate by measuring minute volume dose at 1000 mg/kg administered as single dose via oral gavage; format: organism-based; settings: in vivo
Method in brief: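 Conscious rats in three groups of six (3M/3F) got single oral gavage doses of 100, 300 or 1000 mg/kg, with an untreated control group. Respiratory rate (breaths per minute), tidal volume and minute volume were recorded.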

Rattus norvegicus [13] = experiment: Toxicity in Sprague-Dawley rat assessed as body weight gain at 75 mg/kg administered as oral gavage qd for 28 consecutive days measured during last 3 weeks of dosing; format: organism-based; settings: in vivo, 504 h; method in brief: as §2
Rattus norvegicus [14] = experiment: Toxicity in Sprague-Dawley rat assessed as early death at 10 to 75 mg/kg administered as oral gavage qd for 28 consecutive days measured up to day 43; format: organism-based; settings: in vivo
Method in brief: (§3)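 Sub-acute study in Sprague-Dawley rats: 10, 30 or 75 mg/kg given orally once a day for 28 consecutive days as a yellow suspension. There were 4 groups of up to 30 rats each (15M/15F), including a control. Body weight, clinical observations and terminal findings were assessed.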

Rattus norvegicus [15] = experiment: Toxicity in Sprague-Dawley rat assessed as decrease in serum alanine transferase level at 75 mg/kg administered as oral gavage qd for 28 consecutive days followed by 2 weeks recovery period measured on day 43; format: organism-based; settings: in vivo, 336 h; method in brief: as §2
Rattus norvegicus [16] = experiment: Toxicity in Sprague-Dawley rat assessed as decrease in serum sodium level at 10 to 75 mg/kg administered as oral gavage qd for 28 consecutive days followed by 2 weeks recovery period measured on day 43; format: organism-based; settings: in vivo, 336 h; method in brief: as §2
Rattus norvegicus [17] = experiment: Toxicity in Sprague-Dawley rat assessed as increase in serum chloride level at 30 mg/kg administered as oral gavage qd for 28 consecutive days followed by 2 weeks recovery period measured on day 43; format: organism-based; settings: in vivo, 336 h; method in brief: as §2
Rattus norvegicus [18] = experiment: Toxicity in Sprague-Dawley rat assessed as increase in total bilirubin level at 30 to 75 mg/kg administered as oral gavage qd for 28 consecutive days followed by 2 weeks recovery period measured on day 43; format: organism-based; settings: in vivo, 336 h; method in brief: as §2
Rattus norvegicus [19] = experiment: Toxicity in Sprague-Dawley rat assessed as mixed cell inflammation in stomach at 30 to 75 mg/kg administered as oral gavage qd for 28 consecutive days measured on day 29 by microscopic method; format: organism-based; settings: in vivo; method in brief: as §3
Rattus norvegicus [20] = experiment: Toxicity in Sprague-Dawley rat assessed as hemorrhage in stomach at 30 to 75 mg/kg administered as oral gavage qd for 28 consecutive days measured on day 29 by microscopic method; format: organism-based; settings: in vivo; method in brief: as §3
Rattus norvegicus [21] = experiment: Toxicity in Sprague-Dawley rat assessed as erosions in stomach at 75 mg/kg administered as oral gavage qd for 28 consecutive days followed by 2 weeks recovery period by microscopic method; format: organism-based; settings: in vivo, 336 h; method in brief: as §2
Canis familiaris [22] = experiment: Toxicity in Beagle dog assessed as early death at 5 to 25 mg/kg, po administered as gelatin capsule once daily for 28 days followed by 2 weeks recovery period measured on day 43; format: organism-based, Canis lupus familiaris; settings: in vivo
Method in brief: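 Sub-acute study in Beagle dogs: 5, 15 or 25 mg/kg/day given orally in a single gelatin capsule once a day for 28 consecutive days to assess systemic exposure and toxicity, with NOAEL determination.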

Canis familiaris [23] = experiment: Toxicity in Beagle dog assessed as decrease in cholesterol level up to 25 mg/kg, po administered as gelatin capsule once daily for 28 days measured on day 29; format: organism-based, Canis lupus familiaris; settings: in vivo, 672 h
Method in brief: (§4)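 Sub-acute study in Beagle dogs dosed orally by gelatin capsule at 5, 15 and 25 mg/kg once a day for 28 consecutive days.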

Canis familiaris [24] = experiment: Toxicity in Beagle dog assessed as decrease in cholesterol level at 25 mg/kg, po administered as gelatin capsule once daily for 28 days followed by two weeks of recovery period; format: organism-based, Canis lupus familiaris; settings: in vivo, 672 h; method in brief: as §4
Canis familiaris [25] = experiment: Toxicity in Beagle dog assessed as thickened duodenum up to 25 mg/kg, po administered as gelatin capsule once daily for 28 days measured on day 29; format: organism-based, Canis lupus familiaris; settings: in vivo, 672 h; method in brief: as §4
Canis familiaris [26] = experiment: Drug metabolism in Beagle dog assessed as tizoxanide-glucuronide level in plasma administered orally as gelatin capsule once daily for 28 days measured on day 1 and 29; format: ADME, Canis lupus familiaris; settings: po, 672 h
Method in brief: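 Beagle dogs received the drug orally in a single gelatin capsule at 5, 15 or 25 mg/kg once daily for 28 consecutive days in a sub-acute toxicity study assessing systemic exposure.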

Q: Which results are given for `CC(C)(C)[C@H](N)C(=O)Oc1ccccc1C(=O)Nc1ncc([N+](=O)[O-])s1.Cl`?
A: Drug metabolism (Plasma [1]): Metabolite_Detected; Cmax (Rattus norvegicus [2]): 12800 ng/mL; beta t1/2 (Rattus norvegicus [3]): 22.8 min; F (Rattus norvegicus [4]): 13%; beta t1/2 (Rattus norvegicus [5]): 22.8 min; Activity (Rattus norvegicus [6]): Toxic; Activity (Rattus norvegicus [7]): Toxic; Activity (Rattus norvegicus [8]): 4 to 5%; Activity (Canis familiaris [9]): Non-Toxic; Drug metabolism (Plasma [10]): Metabolite_Detected; Tmax (Rattus norvegicus [11]): 5 min; Activity (Rattus norvegicus [12]): Toxic; Activity (Rattus norvegicus [13]): Non-Toxic; Activity (Rattus norvegicus [14]): Non-Toxic; Activity (Rattus norvegicus [15]): Toxic; Activity (Rattus norvegicus [16]): Toxic; Activity (Rattus norvegicus [17]): Toxic; Activity (Rattus norvegicus [18]): Toxic; Activity (Rattus norvegicus [19]): Toxic; Activity (Rattus norvegicus [20]): Toxic; Activity (Rattus norvegicus [21]): Non-Toxic; Activity (Canis familiaris [22]): Non-Toxic; Activity (Canis familiaris [23]): Toxic; Activity (Canis familiaris [24]): Non-Toxic; Activity (Canis familiaris [25]): Non-Toxic; Drug metabolism (Canis familiaris [26]): Dose-dependent effect
